Assay results: paper PMC4615699 (Cell, 2015)

Tests used:
[1] = target: PTGS1 (Mus musculus, UniProt P22437); test: In situ competitive SILAC profiling of A-DA labeling, PTGS1 in Neuro2a cells; format: cell-based; details: drug 25 μM, A-DA 5 μM, 30 min
[2] = target: T1, NUCB1 (Homo sapiens, UniProt Q02818); format: binding; details: AEA-DA 5.0 μM; lipids 20×
T1 sequence (Q02818 27-461): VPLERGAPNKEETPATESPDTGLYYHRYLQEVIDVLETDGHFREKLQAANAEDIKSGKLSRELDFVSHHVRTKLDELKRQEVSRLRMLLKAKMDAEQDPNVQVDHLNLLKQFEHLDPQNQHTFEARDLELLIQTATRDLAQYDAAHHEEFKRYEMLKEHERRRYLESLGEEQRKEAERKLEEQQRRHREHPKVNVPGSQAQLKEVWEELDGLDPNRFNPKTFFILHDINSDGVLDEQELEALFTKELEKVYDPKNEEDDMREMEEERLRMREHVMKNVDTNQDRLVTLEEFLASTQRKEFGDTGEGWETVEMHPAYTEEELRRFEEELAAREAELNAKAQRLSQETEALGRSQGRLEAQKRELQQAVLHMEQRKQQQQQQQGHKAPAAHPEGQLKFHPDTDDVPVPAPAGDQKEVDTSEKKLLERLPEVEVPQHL
In short: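 Performed in vitro in lysates of NUCB1-transfected HEK293T cells, with AEA-DA probe and lipid competitors. Labeled proteomes (1.0 mg/mL) were CuAAC-conjugated to rhodamine-azide for 1 h at room temperature, quenched in SDS loading buffer, separated on 10% SDS-PAGE and detected by in-gel fluorescence.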

[3] = target: T2, recombinant, purified human NUCB1 (hNUCB1) (Homo sapiens, UniProt Q02818); test: NUCB1 FluoPol assay with Fl-AEA probe; format: binding; details: for suppression of the NUCB1-FluoPol signal by lipids: concentration-dependent
T2 sequence (Q02818 27-461): T1 sequence (Q02818 27-461)
In short: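 Fluorescence polarization readout using purified recombinant human NUCB1 and fluorescent arachidonoyl probe Fl-AEA. Lipid competitors were titrated for concentration-dependent loss of polarization signal. Mean ± SD from at least three independent experiments.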

[4] = target: NENF (Homo sapiens, UniProt Q9UMX5); format: binding; details: competitors 1–100 μM; NENF-transfected HEK293T lysates
[5] = target: DHRS1 (Mus musculus, UniProt Q99L04); test: In situ AEA-DA competition with lipid competitor AEA, DHRS1; format: cell-based; details: competitor 200 μM
[6] = target: PTGR2 (Mus musculus, UniProt Q8VDQ1); test: In situ AEA-DA competition with lipid competitor AEA, PTGR2; format: cell-based; details: competitor 200 μM
[7] = target: ABCB1B (Mus musculus, UniProt P06795); test: In situ drug profiling with lipid probes, ABCB1B in Neuro2a cells; format: cell-based
[8] = system: A549 cells treated with PMA; test: PMA-stimulated prostaglandin production in A549 cells; format: cell-based, human
[9] = target: NAMPT (Mus musculus, UniProt Q99KQ4); details: 25 μM, AEA-DA 5 μM, Neuro2a
[10] = system: Neuro2a cells; test: Targeted metabolite; format: cell-based, mouse; details: for elevations in NAEs (targeted MRM): 10 μM, 6 h
In short: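 Neuro2a cells were treated with test compound (10 μM) or DMSO for 6 h. Fatty acid amides (NAEs, NATs) were quantified by targeted MRM mass spectrometry. Mean ± SEM, n = 3-4 per group, compared against DMSO-treated cells.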

[11] = system: purified recombinant FAAH; test: Inhibition of purified recombinant FAAH; format: biochemical; details: read-out: IC50 against purified recombinant FAAH
[12] = target: T1, NUCB1; format: binding; details: read-out: IC50, blockade of AEA-DA probe labeling of NUCB1; AEA-DA 5 μM; NUCB1 0.25 μM in HEK293T lysates 0.75 mg/mL
[13] = target: T3, NUCB1 (Mus musculus, UniProt Q02819); format: cell-based; details: Neuro2a cells; for reductions in lipid probe enrichment of NUCB1: 25 μM
T3 sequence (Q02819 26-459): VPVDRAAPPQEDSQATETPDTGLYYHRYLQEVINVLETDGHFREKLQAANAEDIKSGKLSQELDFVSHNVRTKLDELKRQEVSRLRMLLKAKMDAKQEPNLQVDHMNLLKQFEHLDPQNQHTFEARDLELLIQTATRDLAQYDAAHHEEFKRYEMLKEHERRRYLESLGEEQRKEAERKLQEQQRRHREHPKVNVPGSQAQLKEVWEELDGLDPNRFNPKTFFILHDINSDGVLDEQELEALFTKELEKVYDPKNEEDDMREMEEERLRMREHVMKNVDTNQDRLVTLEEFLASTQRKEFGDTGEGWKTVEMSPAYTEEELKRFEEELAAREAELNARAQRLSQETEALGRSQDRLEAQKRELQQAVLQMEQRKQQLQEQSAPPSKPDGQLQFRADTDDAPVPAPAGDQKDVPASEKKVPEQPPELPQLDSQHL

[14] = system: PMA-stimulated A549 cells; test: Conversion of exogenous AEA to PGF2α-EA in PMA-stimulated A549 cells; format: cell-based, human; details: AEA 20 μM, 30 min; MJN228, KML110 5 and 25 μM; others 25 μM
In short: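 A549 cells stimulated with PMA were treated with test compound or DMSO. Exogenous AEA (20 μM, 30 min) was then added and prostamide PGF2α-EA formation was measured. Mean ± SEM, n = 3-4 per group.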

[15] = target: endogenous FAAH in Neuro2a lysates (Mus musculus, UniProt O08914); test: Inhibition of endogenous FAAH in Neuro2a lysates; format: biochemical; details: read-out: IC50 against endogenous FAAH in Neuro2a lysates
[16] = target: NUCB1 (aa 53-68) (Mus musculus, UniProt Q02819); test: isoTOP-ABPP mapping of AEA-DA-labeled NUCB1 peptide in Neuro2a cells; format: cell-based; details: 50 μM compound, AEA-DA 50 μM
In short: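 Neuro2a cells were co-treated with AEA-DA (50 μM) and DMSO or test compound (50 μM), then UV-irradiated. Probe-labeled proteins were CuAAC-conjugated to TEV-cleavable azide-biotin tags, isotopically light for DMSO samples and heavy for compound samples. Probe-modified peptides were mapped by isoTOP-ABPP LC-MS/MS.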

[17] = system: Neuro2a cells; test: Untargeted LC-MS lipidomic analysis of compound-treated Neuro2a cells; format: cell-based, mouse; details: 10 μM, 6 h, P < 0.0001
[18] = system: other AEA-DA-modified proteins; test: Gel-based AEA-DA labeling of other proteins in HEK293T cell lysates; format: binding, human
[19] = target: TMEM97 (Mus musculus, UniProt Q8VD00); test: In situ drug profiling with lipid probes, TMEM97; format: cell-based
[20] = target: EBP (Mus musculus, UniProt P70245); test: In situ drug profiling with lipid probes, EBP; format: cell-based; details: 5 μM drug
[21] = target: LSS (Homo sapiens, UniProt P48449); test: In situ drug profiling with lipid probes, LSS; format: cell-based; details: 5 μM drug
[22] = target: recombinantly expressed TMEM97 (Homo sapiens, UniProt Q5BJF2); format: cell-based; details: transfected HEK293T cells
In short: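 Transfected HEK293T cells (2.5 × 10^6 per 6-cm plate, grown 18-24 h) were washed in DPBS. They then received AEA-DA plus competitor or vehicle in serum-free media for 30 min at 37 °C, followed by 365 nm UV for 10 min at 4 °C. Lysates at 1.0 mg/mL were clicked to rhodamine-azide (TBTA, CuSO4, TCEP; 1 h, room temperature), resolved by 10% SDS-PAGE and read by in-gel fluorescence scanning.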

[23] = target: ferrochelatase (FECH) (Mus musculus, UniProt P22315); test: In situ drug profiling with lipid probes, FECH; format: cell-based
[24] = target: PTGS2 (Homo sapiens, UniProt P35354); details: drug 25 μM, A-DA 5 μM, 30 min, A549
[25] = target: aldose reductase-related protein 2 (AKR1B8) (Mus musculus, UniProt P45377); test: In situ competitive SILAC profiling of A-DA labeling, AKR1B8 in Neuro2a cells; format: cell-based; details: drug 25 μM, A-DA 5 μM
Chain of aldose reductase-related protein 2 (AKR1B8) (P45377 whole entry): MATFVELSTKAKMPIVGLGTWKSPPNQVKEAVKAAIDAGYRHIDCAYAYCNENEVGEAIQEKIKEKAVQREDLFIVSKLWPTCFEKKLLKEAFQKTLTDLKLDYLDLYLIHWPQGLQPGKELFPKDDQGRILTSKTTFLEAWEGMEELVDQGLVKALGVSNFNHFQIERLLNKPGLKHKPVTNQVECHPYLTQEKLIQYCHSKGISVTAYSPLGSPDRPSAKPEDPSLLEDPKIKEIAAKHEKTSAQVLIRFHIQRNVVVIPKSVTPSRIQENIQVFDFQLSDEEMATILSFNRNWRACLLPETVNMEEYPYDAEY

Chain of NENF (Q9UMX5 32-172, species assumed): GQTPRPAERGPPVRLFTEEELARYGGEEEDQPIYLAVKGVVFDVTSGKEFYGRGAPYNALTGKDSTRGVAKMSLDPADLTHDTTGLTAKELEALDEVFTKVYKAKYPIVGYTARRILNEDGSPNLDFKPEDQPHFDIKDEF
Chain of ABCB1B (P06795 whole entry): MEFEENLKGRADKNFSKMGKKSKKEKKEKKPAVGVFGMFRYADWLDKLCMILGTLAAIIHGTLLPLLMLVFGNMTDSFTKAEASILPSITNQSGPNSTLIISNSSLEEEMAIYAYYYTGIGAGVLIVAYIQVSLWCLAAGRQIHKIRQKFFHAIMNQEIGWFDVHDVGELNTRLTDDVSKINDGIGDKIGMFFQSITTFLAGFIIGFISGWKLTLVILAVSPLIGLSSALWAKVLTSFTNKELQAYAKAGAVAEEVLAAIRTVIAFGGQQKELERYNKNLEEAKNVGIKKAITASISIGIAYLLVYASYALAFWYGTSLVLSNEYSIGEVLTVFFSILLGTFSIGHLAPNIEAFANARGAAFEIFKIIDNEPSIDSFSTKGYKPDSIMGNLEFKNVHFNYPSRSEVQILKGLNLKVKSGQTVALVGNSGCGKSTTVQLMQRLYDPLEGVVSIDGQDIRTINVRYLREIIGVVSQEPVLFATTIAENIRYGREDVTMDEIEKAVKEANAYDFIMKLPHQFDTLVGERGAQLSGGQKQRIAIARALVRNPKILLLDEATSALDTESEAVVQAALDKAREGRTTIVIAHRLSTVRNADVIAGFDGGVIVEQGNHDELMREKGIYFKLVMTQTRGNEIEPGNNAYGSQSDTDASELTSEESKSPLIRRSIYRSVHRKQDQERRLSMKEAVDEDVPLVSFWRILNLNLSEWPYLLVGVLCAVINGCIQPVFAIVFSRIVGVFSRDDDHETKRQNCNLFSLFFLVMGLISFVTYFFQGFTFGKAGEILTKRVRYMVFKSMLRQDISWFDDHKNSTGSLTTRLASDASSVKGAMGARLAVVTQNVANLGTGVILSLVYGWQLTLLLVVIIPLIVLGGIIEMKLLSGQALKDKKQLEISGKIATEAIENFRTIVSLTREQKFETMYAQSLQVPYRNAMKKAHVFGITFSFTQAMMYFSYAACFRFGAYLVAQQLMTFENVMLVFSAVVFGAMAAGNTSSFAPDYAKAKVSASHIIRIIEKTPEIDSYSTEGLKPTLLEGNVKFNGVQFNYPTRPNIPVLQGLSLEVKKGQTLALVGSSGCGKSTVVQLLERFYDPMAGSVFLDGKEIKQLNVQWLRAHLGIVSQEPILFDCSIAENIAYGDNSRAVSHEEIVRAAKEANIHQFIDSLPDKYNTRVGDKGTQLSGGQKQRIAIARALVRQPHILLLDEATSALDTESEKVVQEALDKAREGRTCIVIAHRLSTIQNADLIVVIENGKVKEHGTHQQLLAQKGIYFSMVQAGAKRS
Chain of endogenous FAAH in Neuro2a lysates (O08914 whole entry, the tested form may be a part): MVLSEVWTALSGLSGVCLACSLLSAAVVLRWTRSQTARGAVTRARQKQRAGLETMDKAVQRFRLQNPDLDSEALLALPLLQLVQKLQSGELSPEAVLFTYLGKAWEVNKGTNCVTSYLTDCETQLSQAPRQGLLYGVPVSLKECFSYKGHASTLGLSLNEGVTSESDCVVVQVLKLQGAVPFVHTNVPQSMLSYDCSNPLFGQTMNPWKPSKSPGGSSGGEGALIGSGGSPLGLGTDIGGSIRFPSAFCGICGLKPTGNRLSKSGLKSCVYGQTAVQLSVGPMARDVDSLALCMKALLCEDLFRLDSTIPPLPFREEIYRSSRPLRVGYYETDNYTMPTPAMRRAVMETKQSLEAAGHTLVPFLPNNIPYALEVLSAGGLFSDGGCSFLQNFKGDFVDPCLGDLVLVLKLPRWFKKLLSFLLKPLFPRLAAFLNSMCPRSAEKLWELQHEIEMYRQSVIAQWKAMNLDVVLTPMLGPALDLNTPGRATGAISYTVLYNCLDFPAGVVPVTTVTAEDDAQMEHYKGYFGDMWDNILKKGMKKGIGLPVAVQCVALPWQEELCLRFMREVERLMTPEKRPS
Chain of recombinantly expressed TMEM97 (Q5BJF2 whole entry): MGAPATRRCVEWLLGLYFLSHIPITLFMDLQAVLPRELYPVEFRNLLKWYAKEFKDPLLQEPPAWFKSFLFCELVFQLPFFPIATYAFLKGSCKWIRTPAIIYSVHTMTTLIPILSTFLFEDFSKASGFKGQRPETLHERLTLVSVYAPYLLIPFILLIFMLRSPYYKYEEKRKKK
Chain of TMEM97 (Q8VD00 whole entry): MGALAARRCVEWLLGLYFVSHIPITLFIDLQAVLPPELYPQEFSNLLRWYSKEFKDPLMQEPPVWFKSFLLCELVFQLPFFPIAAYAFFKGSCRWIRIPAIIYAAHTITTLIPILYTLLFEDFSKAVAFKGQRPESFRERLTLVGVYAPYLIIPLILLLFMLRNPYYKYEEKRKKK
Chain of LSS (P48449 whole entry): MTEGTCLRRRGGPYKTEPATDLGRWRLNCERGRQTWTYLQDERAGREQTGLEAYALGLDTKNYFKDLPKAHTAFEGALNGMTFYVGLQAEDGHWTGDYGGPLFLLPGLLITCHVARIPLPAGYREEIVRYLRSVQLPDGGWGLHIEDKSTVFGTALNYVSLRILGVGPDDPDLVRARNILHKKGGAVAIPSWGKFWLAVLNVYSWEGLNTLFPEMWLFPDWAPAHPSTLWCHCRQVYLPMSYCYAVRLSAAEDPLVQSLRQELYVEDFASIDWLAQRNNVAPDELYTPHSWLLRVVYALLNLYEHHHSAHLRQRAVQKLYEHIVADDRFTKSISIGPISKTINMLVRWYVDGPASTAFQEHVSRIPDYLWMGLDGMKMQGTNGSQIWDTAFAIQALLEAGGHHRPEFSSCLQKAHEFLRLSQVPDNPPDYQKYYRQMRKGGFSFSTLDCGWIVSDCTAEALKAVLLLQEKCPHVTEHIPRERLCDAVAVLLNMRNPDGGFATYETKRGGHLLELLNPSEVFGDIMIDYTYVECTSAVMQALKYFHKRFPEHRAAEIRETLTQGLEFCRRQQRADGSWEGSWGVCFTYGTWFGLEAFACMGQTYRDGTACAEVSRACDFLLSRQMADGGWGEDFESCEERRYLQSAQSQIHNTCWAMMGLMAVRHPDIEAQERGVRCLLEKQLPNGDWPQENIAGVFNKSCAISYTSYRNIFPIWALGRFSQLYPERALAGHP
Chain of EBP (P70245 whole entry): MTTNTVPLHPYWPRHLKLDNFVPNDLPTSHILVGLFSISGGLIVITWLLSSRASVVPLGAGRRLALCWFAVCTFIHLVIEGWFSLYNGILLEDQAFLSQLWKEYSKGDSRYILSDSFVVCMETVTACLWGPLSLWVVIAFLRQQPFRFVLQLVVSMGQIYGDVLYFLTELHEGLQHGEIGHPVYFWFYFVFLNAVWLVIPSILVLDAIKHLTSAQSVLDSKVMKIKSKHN
Chain of PTGS1 (P22437 27-602): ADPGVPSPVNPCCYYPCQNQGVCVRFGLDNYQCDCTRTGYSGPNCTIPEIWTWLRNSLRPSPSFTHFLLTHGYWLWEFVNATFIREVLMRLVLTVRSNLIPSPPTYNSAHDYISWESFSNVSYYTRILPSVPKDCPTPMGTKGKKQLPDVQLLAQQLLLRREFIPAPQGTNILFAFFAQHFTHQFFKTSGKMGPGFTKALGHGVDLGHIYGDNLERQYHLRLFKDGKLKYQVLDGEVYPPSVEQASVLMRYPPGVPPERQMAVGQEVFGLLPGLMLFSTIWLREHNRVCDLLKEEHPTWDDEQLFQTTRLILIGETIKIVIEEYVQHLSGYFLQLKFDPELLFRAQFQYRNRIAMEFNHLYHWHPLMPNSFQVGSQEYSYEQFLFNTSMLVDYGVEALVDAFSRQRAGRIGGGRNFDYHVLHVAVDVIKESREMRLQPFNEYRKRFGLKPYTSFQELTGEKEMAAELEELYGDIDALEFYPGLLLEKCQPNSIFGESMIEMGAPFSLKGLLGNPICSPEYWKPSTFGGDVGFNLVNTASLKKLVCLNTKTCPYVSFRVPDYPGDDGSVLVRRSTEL
Chain of DHRS1 (Q99L04 whole entry): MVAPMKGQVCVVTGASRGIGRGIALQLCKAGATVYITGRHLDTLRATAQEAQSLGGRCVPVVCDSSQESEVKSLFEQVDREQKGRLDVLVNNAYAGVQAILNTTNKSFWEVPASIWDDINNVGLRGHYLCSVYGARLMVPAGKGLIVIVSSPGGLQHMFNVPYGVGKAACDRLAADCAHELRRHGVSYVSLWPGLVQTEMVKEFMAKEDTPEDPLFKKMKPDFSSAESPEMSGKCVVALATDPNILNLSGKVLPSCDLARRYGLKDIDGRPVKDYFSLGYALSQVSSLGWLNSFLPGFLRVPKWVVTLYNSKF
Chain of ferrochelatase (FECH) (P22315 54-422): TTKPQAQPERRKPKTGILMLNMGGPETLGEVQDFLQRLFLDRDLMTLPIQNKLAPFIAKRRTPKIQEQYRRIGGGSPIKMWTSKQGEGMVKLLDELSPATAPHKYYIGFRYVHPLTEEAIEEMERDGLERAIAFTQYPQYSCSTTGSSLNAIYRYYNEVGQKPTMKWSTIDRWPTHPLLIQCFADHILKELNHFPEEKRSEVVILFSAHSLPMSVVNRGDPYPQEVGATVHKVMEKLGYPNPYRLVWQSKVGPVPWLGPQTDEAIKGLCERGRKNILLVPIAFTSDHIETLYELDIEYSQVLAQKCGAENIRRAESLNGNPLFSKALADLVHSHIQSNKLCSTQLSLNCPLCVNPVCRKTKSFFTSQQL

CC(C(=O)O)c1ccc(-c2ccccc2)c(F)c1 (racemic) [(±)-flurbiprofen]
competition of A-DA labeling of PTGS1 [1]: competitively blocked

CCCCC/C=C\C/C=C\C/C=C\C/C=C\CCCC(=O)OC(CO)CO [2-AG, 2-arachidonoyl glycerol]
blockade of AEA-DA probe labeling of recombinant NUCB1 by lipids [2]: preferentially blocked | suppression of the NUCB1-FluoPol signal by lipids ([3]; Fl-AEA 0.5 μM, NUCB1 1.0 μM): Concentration-dependent suppression

CCCCC/C=C\C/C=C\C/C=C\C/C=C\CCCC(=O)O [AA, arachidonic acid]
blockade of AEA-DA probe labeling of recombinant NUCB1 by lipids [2]: preferentially blocked | suppression of FluoPol signal by competitive lipid ([3]; 20 μM competitor, Fl-AEA 0.5 μM, NUCB1 1.0 μM): significantly suppressed | suppression of the NUCB1-FluoPol signal by lipids ([3]; Fl-AEA 0.5 μM, NUCB1 1.0 μM): Concentration-dependent suppression | competition of AEA-DA probe labeling of recombinant NENF [4]: competitively blocked

CCCCC/C=C\C/C=C\C/C=C\C/C=C\CCCC(=O)NCCO [AEA, N-arachidonoyl ethanolamine]
competition of DHRS1 probe labeling [5]: competed | blockade of AEA-DA probe labeling of recombinant NUCB1 by lipids [2]: preferentially blocked | suppression of the NUCB1-FluoPol signal by lipids ([3]; Fl-AEA 0.5 μM, NUCB1 1.0 μM): Concentration-dependent suppression | competition of PTGR2 probe labeling [6]: competed

O=C(/C=C/c1cccnc1)NCCCCC1CCN(C(=O)c2ccccc2)CC1 [FK-866]
competition of probe-labeling of ABCB1B ([7]; 25 μM, AEA-DA 5 μM, Neuro2a): competed | PMA-stimulated generation of PGE2 [8]: no effect | PMA-stimulated generation of TXB2 [8]: complete suppression | competition of probe-labeling of NAMPT [9]: competed

CCCCC/C=C\C/C=C\C/C=C\C/C=C\CCCC(=O)NCCCCCNC(=O)c1ccc(-c2c3ccc(=[N+](C)C)cc-3oc3cc(N(C)C)ccc23)c(C(=O)[O-])c1 [Fl-AEA]
binding of probe to hNUCB1 (increase in FluoPol signal) [3]: bound

CN1CCN(C(=O)c2c(-c3ccccc3)c3cc([N+](=O)[O-])ccc3n2C)CC1 [KML110]
cellular concentrations of NAEs and NATs [10]: elevated | elevations in NAEs (targeted MRM) [10]: elevations | IC50 [11]: > 100 µM | IC50 [12]: 9.6 µM | reductions in lipid probe enrichment of NUCB1 [13]: 3-5 fold | conversion of exogenous AEA to PGF2α-EA [14]: suppress | IC50 [15]: > 100 µM

CN1CCN(C(=O)c2[nH]c3ccc([N+](=O)[O-])cc3c2-c2ccccc2)CC1 [MJN228]
cellular concentrations of NAEs and NATs [10]: elevated | elevations in NAEs (targeted MRM) [10]: elevations | reduction of signals of AEA-DA-labeled NUCB1 peptide (aa 53-68) [16]: > 5 fold | IC50 [11]: > 100 µM | IC50 [12]: 3.3 µM | elevation of metabolites (NAEs and NATs) versus DMSO [17]: ≥ 2 fold | disruption of other arachidonoyl probe-protein interactions ([18]; HEK293T cell lysates): did not appear to disrupt | selectivity for NUCB1 among ∼400 AEA-DA probe targets ([13]; 10 μM, AEA-DA 5 μM): most competed protein | reductions in lipid probe enrichment of NUCB1 [13]: 3-5 fold | concentration inhibiting lipid probe binding to NUCB1 (as low as) [13]: ≤ 10 µM | concentration of near-maximal inhibition of lipid probe binding to NUCB1 [13]: ~25 µM | conversion of exogenous AEA to PGF2α-EA [14]: suppress | IC50 [15]: > 100 µM

O=C(Nc1cccnn1)N1CCC(=Cc2cccc(Oc3ccc(C(F)(F)F)cn3)c2)CC1 [PF-7845]
cellular concentrations of NAEs and NATs [10]: elevated

C=CC1=C(C)c2cc3[nH]c(cc4nc(cc5[nH]c(cc1n2)c(C)c5CCC(=O)O)C(CCC(=O)O)=C4C)c(C)c3C=C [Pp-IX, protoporphyrin IX]
competition of AEA-DA probe labeling of recombinant NENF [4]: inhibited

C=CCN(C)CCCCCCOc1ccc(C(=O)c2ccc(Br)cc2)c(F)c1 [Ro 48-8071]
competition of TMEM97 ([19]; 5 μM drug): prominent off-targets | competition of EBP [20]: prominent off-targets | competition of LSS [21]: fully competed | blockade of AEA-DA probe labeling of recombinant TMEM97 [22]: block

COc1cc2c(cc1OC)CN(CCc1ccc(NC(=O)c3cccc4c(=O)c5cccc(OC)c5[nH]c34)cc1)CC2 [elacridar]
concentration blocking arachidonoyl probe labeling of ABCB1B (as low as) [7]: ≤ 0.5 µM | concentration blocking arachidonoyl probe labeling of FECH (as low as) [23]: ≤ 0.5 µM | concentration blocking arachidonoyl probe labeling of TMEM97 (as low as) [19]: ≤ 0.5 µM | blockade of AEA-DA probe labeling of recombinant TMEM97 [22]: block

C=CC1=C(C)c2cc3[n-]c(cc4[n-]c(cc5nc(cc1n2)C(C)=C5C=C)c(C)c4CCC(=O)O)c(CCC(=O)O)c3C.[Cl-].[Fe+3] [hemin]
effect on other AEA-DA-modified proteins detected by SDS-PAGE ([18]; NENF-transfected HEK293T lysates): unaffected | competition of AEA-DA probe labeling of recombinant NENF [4]: inhibited

CS(=O)(=O)c1ccc(C2=C(c3ccccc3)C(=O)OC2)cc1 [rofecoxib]
conversion of exogenous AEA to PGF2α-EA [14]: blocked | competition of A-DA labeling of PTGS2 [24]: disrupted | reduction in A-DA labeling of AKR1B8 [25]: strong reductions
